Source: PubChem
The list is not random: actives were taken first. Their share in the collection is about 6.1%.
hDAT+cocaine: modulates human dopamine transporter uptake under cocaine; Q01959; LLC-PK1 hDAT cells, [14C]-dopamine uptake with cocaine IC80; actives deviate in either direction; B-score at 10 µM; 110,000 tested, 1.3% active;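 active means Z score or B-score, a plate-position-corrected score, falls beyond the plate's 99.7% confidence bounds, in either direction; inactive means both scores lie inside the 99.7% bounds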
Target sequence (Q01959 whole entry, looked up): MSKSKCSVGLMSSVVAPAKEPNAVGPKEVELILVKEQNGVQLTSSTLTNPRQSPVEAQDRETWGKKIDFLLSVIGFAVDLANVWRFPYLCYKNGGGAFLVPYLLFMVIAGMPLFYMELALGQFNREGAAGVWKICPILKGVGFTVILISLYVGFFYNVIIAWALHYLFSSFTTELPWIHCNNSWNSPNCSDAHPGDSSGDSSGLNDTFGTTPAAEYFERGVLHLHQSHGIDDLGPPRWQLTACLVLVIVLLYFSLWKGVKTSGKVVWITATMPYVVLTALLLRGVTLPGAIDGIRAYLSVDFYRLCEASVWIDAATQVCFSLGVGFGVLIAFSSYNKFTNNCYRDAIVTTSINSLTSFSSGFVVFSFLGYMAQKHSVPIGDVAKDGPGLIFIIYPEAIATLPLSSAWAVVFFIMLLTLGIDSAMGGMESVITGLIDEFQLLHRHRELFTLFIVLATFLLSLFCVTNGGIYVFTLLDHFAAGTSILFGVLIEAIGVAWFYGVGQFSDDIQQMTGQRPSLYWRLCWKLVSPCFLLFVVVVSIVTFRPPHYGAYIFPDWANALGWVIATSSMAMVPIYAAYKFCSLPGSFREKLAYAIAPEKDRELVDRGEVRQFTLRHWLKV
Yeast life ext: extends the lifespan of yeast; S. cerevisiae growth with nicotinamide, OD615; deaD strain in restrictive glucose medium; inhibition of the nicotinamide effect, % at 10 µM; 130,000 tested, 0.68% active; AID 775;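 active means inhibition above a set limit, placed 3 SD over the median of all compounds, cut at about 26% in these data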
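Test system – modified budding yeast, DeaD strain · Compound – single dose 10 µM compound, 0.25% DMSO · Times – culture preincubation 4 h, compound exposure 48 h, both 30 °C · Detection – optical density (absorbance) at 615 nm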
BB579 growth dn: yeast BB579 growth reduction in restrictive medium | inhibition, % at 10 µM | 140,000 tested, 0.51% active | S. cerevisiae BB579 growth, OD615, 48 h;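 active means inhibition above a set limit, 3 SD over the mean compound inhibition, cut at about 44% in these data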
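System: DeaD yeast strain BB579; buffer or medium: CSMM-D dextrose restrictive medium; technique: OD at 615 nm; schedule: 4 h cell preincubation, 48 h compound exposure, 30 °C humidified; doses: single 10 µM dose; controls: amphotericin B 10 µg/mL, positive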
WT yeast gro inh: growth inhibition of WT yeast, mitochondrial fusion screen; mitochondrial fusion phenotypic screen, WT strain; inhibition, % at 10 µM; 190,000 tested, 2.1% active; AID 1362; in the data active means inhibition above about 58%; tested in S. cerevisiae
RAM network inh: blocks the yeast RAM network; S. cerevisiae dse1pr::URA3 reporter, 5-FOA growth OD615, 2 d; analog-sensitive cbk1-as2 kinase mutant strain; inhibition, % at 50 µM; 190,000 tested, 1.8% active; AID 868;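 active means inhibition above a set limit, 3 SD over mean compound inhibition, cut at about 8.4% in these data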;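 further: inhibition rescues growth on 5-FOA so higher OD means more RAM inhibition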
Measles CPE: protection of cells from measles virus; Measles virus-infected cells, CPE protection, absorbance; protection (pct of control), % at 4 µM; 140,000 tested, 1.5% active; in the data active means protection mostly above about 24%, no sharp cut-off; inactive means mostly below about 26%
Numbers stand for hits.

How did CN(C(=O)OC(C)(C)C)c1ccc(-c2nc3ccccc3s2)cc1 do in these assays?
hDAT+cocaine: inactive

How did CCOC(=O)c1cc(C(=O)OCC)c2ccccn2c1=O do in these assays?
hDAT+cocaine: inactive; Yeast life ext: inactive; BB579 growth dn: inactive; WT yeast gro inh: inactive; RAM network inh: inactive; Measles CPE: inactive

What do the screens show for `O=C(COC(=O)C12CC3CC(CC(C3)C1)C2)NCCc1ccccc1`?
hDAT+cocaine: inactive; Yeast life ext: inactive; BB579 growth dn: inactive; WT yeast gro inh: inactive; RAM network inh: inactive; Measles CPE: 43

How did COC(=O)c1[nH]c2ccc(C)cc2c1NS(=O)(=O)c1ccc(F)c(C)c1 do in these assays?
Yeast life ext: inactive; BB579 growth dn: inactive; WT yeast gro inh: inactive; RAM network inh: inactive; Measles CPE: inactive

What do the screens show for `O=S(=O)(c1ccccc1)c1cnc(-c2cccnc2)nc1-c1ccc(Cl)cc1Cl`?
hDAT+cocaine: inactive; Yeast life ext: inactive; BB579 growth dn: inactive; WT yeast gro inh: 67; RAM network inh: inactive; Measles CPE: inactive

Results for CC1CCCN(c2nc(-c3cccnc3)nc3scc(-c4ccccc4)c23)C1 (stereo not given) ?
Yeast life ext: inactive; BB579 growth dn: inactive; WT yeast gro inh: 61; RAM network inh: inactive; Measles CPE: inactive

What do the screens show for `Cc1cc(C)n(CC(O)Cn2c3ccccc3c3ccccc32)c(=O)n1` (stereo not given)?
hDAT+cocaine: inactive; Yeast life ext: inactive; BB579 growth dn: inactive; WT yeast gro inh: inactive; RAM network inh: inactive; Measles CPE: inactive

What do the screens show for `CCO[C@H]1OC(C(N)=O)=C[C@@H](C2CC2)[C@@H]1CCCO`?
hDAT+cocaine: inactive

What do the screens show for `COc1cc(S(=O)(=O)N(Cc2ccc(C)cc2)Cc2ccco2)ccc1-n1cnnn1`?
hDAT+cocaine: inactive; Yeast life ext: inactive; BB579 growth dn: inactive; WT yeast gro inh: inactive; RAM network inh: 9.0; Measles CPE: inactive

How did CN(C)Cc1c(-c2ccc(Cl)cc2)nc2ccc(Cl)cn12 do in these assays?
WT yeast gro inh: inactive; RAM network inh: inactive

How did Cc1cc(CN(C)C)c(O)c(C2(C)CCCCC2)c1 do in these assays?
hDAT+cocaine: inactive; Yeast life ext: inactive; BB579 growth dn: inactive; WT yeast gro inh: inactive; RAM network inh: inactive; Measles CPE: inactive

What do the screens show for `Cc1cccc(C)c1OCC(=O)Nc1cccc(-c2nnc(-c3ccccc3)o2)c1`?
hDAT+cocaine: inactive; Yeast life ext: inactive; BB579 growth dn: inactive; WT yeast gro inh: inactive; RAM network inh: inactive; Measles CPE: inactive

What do the screens show for `Cc1ccc(-c2nc(CSc3nc4ccccc4c(=O)n3C)cs2)cc1`?
Yeast life ext: inactive; BB579 growth dn: inactive; WT yeast gro inh: inactive; RAM network inh: 11; Measles CPE: inactive

Results for CC(=O)n1c(Cl)c(NC(=O)CCl)c2ccccc21 ?
hDAT+cocaine: inactive; Yeast life ext: inactive; BB579 growth dn: inactive; WT yeast gro inh: inactive; RAM network inh: inactive; Measles CPE: inactive

Results for Cc1ccc(C(=O)NC(C)c2ccc(F)cc2)cc1 (stereo not given) ?
Yeast life ext: inactive; BB579 growth dn: inactive; WT yeast gro inh: inactive; RAM network inh: inactive; Measles CPE: inactive

How did O=C1C2CC=CCC2C(=O)N1c1ccc(NCCc2ccc(O)cc2)c([N+](=O)[O-])c1 (stereo not given) do in these assays?
Yeast life ext: inactive; BB579 growth dn: inactive; WT yeast gro inh: inactive; RAM network inh: inactive; Measles CPE: inactive

What do the screens show for `O=C(CSc1ncc(-c2ccccc2)n1C1CCCC1)N1CCc2ccccc21`?
hDAT+cocaine: inactive; Yeast life ext: inactive; BB579 growth dn: inactive; WT yeast gro inh: inactive; RAM network inh: inactive; Measles CPE: inactive

How did Clc1ccccc1N/N=C/c1ccc2c(c1)OCO2 do in these assays?
Yeast life ext: inactive; BB579 growth dn: 90; WT yeast gro inh: inactive; RAM network inh: inactive; Measles CPE: inactive

How did CCC(=Nc1ccc(Cc2ccncc2)cc1)c1c(O)n(C)c(=O)n(C)c1=O do in these assays?
Yeast life ext: 27.3; BB579 growth dn: inactive; WT yeast gro inh: inactive; RAM network inh: inactive; Measles CPE: inactive

How did CC1CCc2ccccc2N1C(=O)c1cccs1 (stereo not given) do in these assays?
hDAT+cocaine: -7.3; Yeast life ext: inactive; BB579 growth dn: inactive; WT yeast gro inh: inactive; RAM network inh: inactive; Measles CPE: inactive

Results for C=CCOC(=O)c1cn(CC)c2nc(C)ccc2c1=O ?
WT yeast gro inh: inactive; RAM network inh: inactive

Results for CC(=C1C(=O)c2ccccc2C1=O)N1CCN(CCN=CC2=C(O)CC(C)(C)CC2=O)CC1 ?
Yeast life ext: 34; BB579 growth dn: inactive; WT yeast gro inh: inactive; RAM network inh: inactive; Measles CPE: inactive

How did CC(C)(C)NC(=S)NC(=O)C12CCC3CC(CC(C3)C1)C2 do in these assays?
WT yeast gro inh: 73; RAM network inh: inactive

How did C/C(N)=C(/C#N)C(=O)CSc1nc2scc(-c3ccccc3)c2c(=O)n1C do in these assays?
WT yeast gro inh: inactive; RAM network inh: 9.6

How did COc1ccc(/C=C2\CCCC3C2=NC(=S)NC3c2ccc(OC)cc2)cc1 (stereo not given) do in these assays?
Yeast life ext: inactive; BB579 growth dn: inactive; WT yeast gro inh: 72; RAM network inh: inactive; Measles CPE: inactive

Results for Cc1ccccc1Nc1nc(N)nc(CN2C(=O)NC3(CCCCC3C)C2=O)n1 (stereo not given) ?
hDAT+cocaine: -7.6; Yeast life ext: inactive; BB579 growth dn: inactive; WT yeast gro inh: inactive; RAM network inh: inactive; Measles CPE: inactive

Results for CCCNC(=O)c1cccc(C(F)(F)F)c1 ?
hDAT+cocaine: inactive; Yeast life ext: inactive; BB579 growth dn: inactive; WT yeast gro inh: inactive; RAM network inh: inactive; Measles CPE: 27

How did CC1(C)CC(=O)C(C=NCCN2CCN(C(=S)Nc3ccccc3)CC2)=C(O)C1 do in these assays?
hDAT+cocaine: inactive; Yeast life ext: inactive; BB579 growth dn: inactive; WT yeast gro inh: inactive; RAM network inh: inactive; Measles CPE: inactive

How did COc1ccc(NC(=O)C2Cc3ccccc3CN2C(=O)c2ccccc2)cn1 (stereo not given) do in these assays?
hDAT+cocaine: 2.9; Yeast life ext: inactive; BB579 growth dn: inactive; WT yeast gro inh: inactive; RAM network inh: inactive; Measles CPE: inactive

How did O=C(NCc1ccco1)c1cc(-c2ccccc2)on1 do in these assays?
hDAT+cocaine: inactive; Yeast life ext: inactive; BB579 growth dn: inactive; WT yeast gro inh: 60; RAM network inh: inactive; Measles CPE: inactive

What do the screens show for `CC(NC(=O)c1ccco1)C(=O)OC(C)C(=O)NCc1ccccc1` (stereo not given)?
WT yeast gro inh: inactive; RAM network inh: inactive

How did Cc1cc(Cl)ccc1OCc1n[nH]c(=S)n1C1CCCCC1 do in these assays?
hDAT+cocaine: inactive; Yeast life ext: inactive; BB579 growth dn: inactive; WT yeast gro inh: 94.4; RAM network inh: inactive; Measles CPE: inactive

How did Cc1ccc(NC(=O)CN(C)C(=O)COc2cccc3cccnc23)cc1 do in these assays?
Yeast life ext: inactive; BB579 growth dn: inactive; WT yeast gro inh: inactive; RAM network inh: inactive; Measles CPE: inactive
